{"source": "paper PMC9262120", "about": "(Chembiochem : a European journal of chemical biology, 2022)", "key": {"[1]": {"test_system": "TMV", "assay": "TMV–TBPT25-FITC ELISA", "assay_type": "binding, Tobacco mosaic virus", "conditions": "varying TMV coated on plates; Figure S5"}, "[2]": {"test_system": "CPMV", "assay": "Cross-reactivity ELISA, CPMV", "assay_type": "binding, cowpea mosaic virus", "conditions": "conclusion", "procedure,_shortened": "(§1)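 Wells coated with 10 µg virus or VLP in 0.1 M bicarbonate, pH 8.6, overnight at 4 °C, then blocked with 5% BSA for 1 h at RT. 10^9 pfu phage in 5% BSA were added for 1 h, followed by 0.5% TBST washes. Detection used HRP anti-M13 (1:500, 1 h) and TMB for 10 min in the dark, read at 370 nm. Controls were empty M13KE phage and BSA-coated wells.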"}, "[3]": {"test_system": "BSA", "assay": "Off-target binding to blocking agent BSA", "parameters": "species or system bovine"}, "[4]": {"test_system": "TMGMV", "assay": "Cross-reactivity ELISA, TMGMV", "assay_type": "binding, tobacco mild green mosaic virus", "conditions": "conclusion", "procedure,_shortened": "as §1"}, "[5]": {"test_system": "TMV", "assay": "ELISA with biotinylated peptide on streptavidin plates", "assay_type": "binding, Tobacco mosaic virus", "conditions": "CPMV-specific vs TMV-specific biotinylated peptide, Figure S3", "procedure,_shortened": "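0.1 µg biotinylated peptide was bound to streptavidin-coated plates for 1 h at RT; control wells received 5% BSA without peptide. Plates were blocked with 5% BSA, then 10 µg TMV was added for 1 h. Detection used rabbit anti-TMV polyclonal (1:1000, 1 h), then HRP goat anti-rabbit (1:10,000, 1 h), then TMB for 5–10 min. Reactions were stopped with 2 M H₂SO₄ and read at 450 nm.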"}, "[6]": {"molecular_target": "T1, tobacco mild green mosaic virus particles (tobacco mild green mosaic virus, UniProt P03579 1-159)", "T1 sequence": "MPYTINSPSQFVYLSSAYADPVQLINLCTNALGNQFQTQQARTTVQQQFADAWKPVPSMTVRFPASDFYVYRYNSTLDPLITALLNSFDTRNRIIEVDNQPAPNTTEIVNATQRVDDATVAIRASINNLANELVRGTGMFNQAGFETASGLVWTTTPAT", "assay": "ELISA"}}}
{"molecule": "H2N-GHRCRGGVCYKKKGGGSK/FITC/-CO2H [TBPT25-FITC]", "values": [{"measurement": "concentration dependence of binding", "setting": "[1]", "result": "the more TMV coated onto the plates, the higher signal"}]}
{"molecule": "H-GHRCRGGVCYKK-OH (cysteine pairing not given here) [TBPT25]", "values": [{"measurement": "off-target binding to CPMV", "setting": "[2]", "result": "Some off-target binding"}, {"measurement": "off-target binding to BSA", "setting": "[3]", "result": "Some off-target binding"}, {"measurement": "off-target binding to TMGMV", "setting": "[4]", "result": "Some off-target binding"}, {"measurement": "TMV binding, random peptide comparison", "setting": "[5]", "result": "TMV binding to the TMV-specific TBPT25 was confirmed"}]}
{"molecule": "GHRCRGGVCYKK (designed binder)", "note": "[monoclonal phage T25 (M13 phage displaying [residues removed])]", "values": [{"measurement": "fold less binding than to TMV", "setting": "[6]", "result": 1.2, "unit": "fold"}]}
